Compounds with a hit are over-represented: about 1.4% of the library has one in this group of screens.
CAL PDZ FP-1: inhibitors of human CAL PDZ peptide binding; Q9HD26; purified CAL PDZ, TMR-peptide fluorescence polarization, 1 h; inhibition, % at 24.9 µM; 300,000 tested, 0.92% active;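 active = mean inhibition of at least 30% with at least half of replicates also reaching 30%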;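 also: 0% = DMSO neutral control and 100% = excess unlabeled competitor peptide PRC23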
Dyrk1A ADPGlo: Dyrk1A (rat) kinase inhibition. Q63470. ADP-Glo luminescence, NFATc1 peptide. inhibition, % at 12.5 µM. 310,000 tested, 0.43% active; in the data active = inhibition above about 50%;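 also: plate controls were vehicle with enzyme for no effect and no enzyme for full effect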
ARNT-TACC3 inh: disrupts binding between human ARNT and TACC3; Q9Y6A5; AlphaScreen His-ARNT PAS-B/GST-TACC3 binding, luminescence; TACC3 fragment carries E629A point mutation; inhibition, % at 9.99 µM; 390,000 tested, 0.66% active;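 active = mean inhibition of replicates at least 50% and at least half of replicates each reaching 50%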;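 also: 0% = complete ARNT plus TACC3 wells and 100% = ARNT alone without TACC3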
CAL PDZ FP-2: inhibitors of human CAL PDZ peptide binding. Q9HD26. purified CAL PDZ, TMR-peptide fluorescence polarization, 1 h. 330,000 tested, 0.02% active. inhibition, % at 20 µM;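 active = highest replicate inhibition of at least 40%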;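 also: plate controls were DMSO neutral control wells for no effect and unlabeled competitor peptide control wells for full effect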
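material = purified tagged CAL PDZ domain construct (CerCALP) | buffer or medium = sodium phosphate/NaCl buffer pH 7.4 with TCEP, IgG, Thesit | reagent = TMR-labelled reporter peptide T*-PRC34 bound in PDZ groove | incubation = 1 h room-temperature incubation prior to read | measured by = fluorescence polarization (mP) | evaluation = percent inhibition from loss of millipolarization | control set = unlabelled peptide and DMSO controls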
Active calls of the source: *; / = no result given; + = active, no number.

SMILES	CAL PDZ FP-1	Dyrk1A ADPGlo	ARNT-TACC3 inh	CAL PDZ FP-2
CCNC(=O)C[C@H]1CC[C@H]2[C@H](COc3ccc(NC(=O)c4ccccc4Cl)cc3C(=O)N2C)O1	/	/	-1	/
COc1ccc(C(C[N+](=O)[O-])c2c(C)[nH]n(-c3ccccc3)c2=O)cc1 (configuration not stated)	-3	0	72*	/
COc1cccc(C(NC(C)=O)c2ccc3cccnc3c2O)c1 (configuration not stated)	1	-5	100*	-20
Cc1noc(C)c1NC(=O)N(C)C[C@H]1Oc2c(NC(=O)NC3CCCCC3)cccc2C(=O)N([C@H](C)CO)C[C@@H]1C	/	/	-4	/
OC[C@@H]1[C@H](c2ccc(-c3ccncc3)cc2)[C@@H]2CN(Cc3ccccn3)CCCCN12	/	/	7	/
CCC(CO)NCc1ccc(OC2CCCC2)cc1 (configuration not stated)	47*	/	-12	0
S=c1[nH]nc(-c2ccccn2)n1/N=C/c1ccccc1	/	-1	57*	0
C[C@@H]1CCCCO[C@H](CN(C)CC2CCCCC2)[C@H](C)CN([C@H](C)CO)C(=O)c2cc(NC(=O)Nc3cccc4ccccc34)ccc2O1	/	/	19	/
N/C(=N\NS(=O)(=O)c1ccc(Cl)cc1)c1ccccn1	-3	-2	43*	0
Cc1cc(C(=O)N/N=C/c2cc(Cl)cc([N+](=O)[O-])c2O)c2ccccc2n1	0	-1	76*	-1
CCOc1ccccc1-n1c(SCC(N)=O)nnc1-c1ccc(O)cc1	9	0	54*	-1
COc1ccc(NC(=O)N[C@H]2C=C[C@H](CC(=O)NC3CCC3)O[C@H]2CO)cc1	/	/	-3	/
C=CCNC(=O)c1c(O)c2cccc3c2n(c1=O)CCC3	33*	7	-5	-1
O=C(COC(=O)c1ccc([N+](=O)[O-])o1)Nc1ccc(N2CCOCC2)cc1	-3	-2	5	0
COC(=O)CNC(=O)CN1C(=O)NC2(CCCc3ccccc32)C1=O (configuration not stated)	39*	7	-4	0
C[C@@H]1CN([C@@H](C)CO)C(=O)c2ccccc2-c2ccccc2CO[C@H]1CN(C)C(=O)Nc1cccc(F)c1	/	/	6	/
Cc1ccc(NC(=O)CCCc2ccccc2)c([N+](=O)[O-])c1	33*	-7	0	/
CCOc1ccc(OCCNC(=O)c2oc3ccccc3c2COC)cc1	-5	/	-9	0
COc1ccccc1CN1[C@H](CO)[C@H]2c3ccccc3N(C(=O)c3ccc(F)cc3)C[C@H]21	/	/	5	/
COc1ccccc1NC(=O)Cn1nc(-c2ccncc2)nc1SCC(=O)NC1CCCC1	36*	9	-5	-4
O=C(Nc1ccc2c(c1)[C@H]1C[C@@H](CC(=O)N3CCCCC3)O[C@@H](CO)[C@H]1O2)NC1CCCC1	/	/	6	/
O=C(COc1ccccc1[N+](=O)[O-])NCC1COc2ccccc2O1 (configuration not stated)	30*	/	17	0
CCOc1ccc(NC(=S)N(CCN2CCOCC2)Cc2cc3cc4c(cc3[nH]c2=O)OCO4)cc1	63*	3	-2	0
CC(C)NC(=O)Nc1ccc2c(c1)C(=O)N([C@@H](C)CO)C[C@@H](C)[C@@H](CN(C)S(=O)(=O)c1ccc(F)cc1)OCCCC[C@@H](C)O2	/	/	1	/
C/C(=N\Nc1nc(N)cc(Cl)n1)c1ccc(F)cc1	0	-5	48*	-4
SMILES	CAL PDZ FP-1	Dyrk1A ADPGlo	ARNT-TACC3 inh	CAL PDZ FP-2
CCC(=O)Nc1ccc2c(c1)OC[C@@H](C)N(C(=O)COC)C[C@@H](C)[C@@H](OC)CN(C)C2=O	/	/	-1	/
CCOc1c(Cl)cc(CNCc2ccccn2)cc1OC	-3	-2	49*	-3
Cc1ccc(NC(=O)CN(C)C(C)C(=O)Nc2ccc(S(=O)(=O)N3CCCC3)cc2)cc1 (configuration not stated)	-2	-20	0	-3
COc1ccc(CN(C)C[C@H]2OCCCC[C@@H](C)Oc3ccc(NS(=O)(=O)c4cn(C)cn4)cc3C(=O)N([C@H](C)CO)C[C@H]2C)cc1	/	/	-1	/
C/C(=N\NC(=O)c1cc2ccccc2cc1O)c1ccccn1	2	7	69*	-2
COc1ccc(C(=O)NCC(=O)OCC(=O)NCc2ccco2)cc1	43*	-2	-5	0
CCN1CCCc2cc(CN(CCN3CCOCC3)C(=S)Nc3cccc(C)c3)ccc21	53*	-2	33	-1
O=C(Nc1ncn[nH]1)C(F)(F)C(F)F	-1	0	27	-1
Cc1ccccc1/C=N/NC(=O)Cn1cnc([N+](=O)[O-])n1	-3	-4	4	0
Cc1noc(C)c1S(=O)(=O)Nc1ccc2c(c1)CC(=O)N([C@@H](C)CO)C[C@H](C)[C@@H](CN(C)C(=O)Nc1cccc3ccccc13)O2	/	/	12	/
Cc1cccc(NC(=O)c2ccc([N+](=O)[O-])s2)c1C	47*	-2	1	-2
Cc1cc(C(=O)COC(=O)c2ccc(N)c([N+](=O)[O-])c2)c(C)n1Cc1ccc2c(c1)OCO2	123*	1	0	0
Cc1ccc(OCCCn2c(CO)nc3ccccc32)cc1	5	1	-1	-1
Nc1cc(=O)[nH]c(=O)n1CCCc1ccccc1	39*	3	-9	-1
O=C(c1ccc(N2CCCC2=O)cc1)N1CCN(c2ccccc2O)CC1	2	3	7	-1
O=C(CN1CCN(c2ccc(O)cc2)CC1)N1CCc2ccccc21	49*	5	/	0
CC(C)C#Cc1ccc2c(c1)O[C@H](CN(C)C)[C@@H](C)CN([C@@H](C)CO)S2(=O)=O	/	/	36	/
O=C(COc1ccc2cc(Br)ccc2c1)N1CCOCC1	103*	1	/	-1
O=c1cc(-c2ccc(O)c(O)c2)oc2cc(O)cc(O)c12	2	91*	13	-1
C=CCNCCOCCOc1ccc(C)cc1Br	32*	0	0	-1
CC(C)NC(=O)N(C)C[C@H]1Oc2ccc(N(C)C)cc2CC(=O)N([C@@H](C)CO)C[C@H]1C	/	/	14	/
O=C(COc1ccc(S(=O)(=O)Nc2ccc(Cl)cc2)cc1)N1CCOCC1	100*	-7	-5	-1
CC(O)CNCCCOc1cccc(Oc2ccccc2)c1 (configuration not stated)	111*	3	-1	134*
Cc1ccc(C(=O)N/C(=C/c2ccco2)C(=O)NCCCn2ccnc2)cc1	-2	-5	49*	0
O=C(O)C(NC(=O)C1CCCN1C(=O)OCc1ccccc1)c1ccccc1 (configuration not stated)	-2	-1	-8	0
CN(CC(=O)Nc1ccccc1Br)C(=O)c1ccc2c(=O)n3c(nc2c1)CCC3	-2	-1	0	-1
C=CCNCCCOc1ccc(C(C)(C)c2ccccc2)cc1	-2	4	3	-2
